This is an account of results in ChEMBL document CHEMBL1123113, “"Reverse" and "symmetrical" analogues of actinomycin D: metabolic activation and in vitro and in vivo tumor growth inhibitory activities” (J Med Chem, 1985).

Broadly, the ILS is the gain in survival time of treated over control animals, in per cent. A higher ILS goes with a large benefit in survival.

The subject of experiment [1] is Mus musculus. Put plainly: In vivo antitumor activity was determined against P388 leukemia mice as number of mice survived after administration of 450 ug/Kg dose of compound; Value represented as no of survivors/ treated = 3/8. Format: functional.
Experiment [2] relates to Mus musculus. Put plainly: Antitumor activity against P388 leukemia cells in terms of median survival time of mice at an optimal dose of 450 ug/kg administered ip. The experiment is classed as functional.
For experiment [3], the species on record is Mus musculus. Put plainly: Antitumor activity against B16 melanoma in terms of percentage increase in life span in mice after 65 days. Format: functional.
For experiment [4], the system named is Mus musculus. Put plainly: Antitumor activity against P388 leukemia cells in terms of percentage increase in life span in mice at an optimal dose of 450 ug/kg administered ip. Format: functional.
In experiment [5] the test system is Mus musculus. Put plainly: In vivo antitumor activity was determined against B16 melanoma in mice as number of mice survived after administration of 300 ug/Kg dose of compound; Value represented as no of survivors/ treated = 3/9. Format: functional.
Another experiment has as its system CCRF-CEM. Put plainly: Inhibitory dose required for the inhibition of human lymphoblastic leukemia cells(CCRF-CEM). Format: functional. The following applies: read-out: ID50 (the source's name).
The species named for experiment [6] is Rattus norvegicus. Put plainly: Compound tested for NADPH oxidation in rat hepatic mycrosomal incubation. The experiment is classed as functional. The method, boiled down:
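Phenobarbital-induced rat liver microsomes (300 µg), 37 °C, no epinephrine; NADPH 0.4 mM added to sample cuvette only. A340 followed; % oxidation = (1 − A340/A'340)×100 vs cuvette not activated by microsomes; % stimulation = (drug rate − basal rate)/basal rate ×100. Drugs in 150 mM KCl-50 mM Tris pH 7.4; triplicate analyses, mean ± standard error.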

The species entered for experiment [7] is Rattus norvegicus. Put plainly: Compound tested for adrenochrome formation in rat hepatic mycrosomal incubation. The experiment is classed as functional. A digest of the protocol: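 Superoxide read as adrenochrome from epinephrine (in 0.01 N HCl) with phenobarbital-induced rat liver microsomes (300 µg) at 37 °C; NADPH 0.4 mM added to sample cuvette after 1 min. Rate at 480 nm (ε 4.02 mM-1 cm-1); drug ≤100 µM in 150 mM KCl-50 mM Tris pH 7.4; % stimulation over basal rate; triplicate, mean ± standard error.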

Experiment [8] deals with Mus musculus. Put plainly: Antitumor activity against B16 melanoma in terms of median survival time of mice at an optimal dose of 300 ug/kg administered ip. Format: functional.
Experiment [9] has as its system Mus musculus. Put plainly: Antitumor activity against B16 melanoma in terms of percentage increase in life span in mice at an optimal dose of 900 ug/kg administered ip. Format: functional.
The test system of experiment [10] is Mus musculus. Put plainly: Antitumor activity against P388 leukemia cells in terms of percentage increase in life span in mice at an optimal dose of 1000 ug/kg administered ip. Format: functional.
Experiment [11] deals with Mus musculus. Put plainly: Antitumor activity against B16 melanoma in terms of median survival time of mice at an optimal dose of 900 ug/kg administered ip. The experiment is classed as functional.
The species named for experiment [12] is Mus musculus. Put plainly: Dose providing an increase in the life span of 45% over control in P388 tumor bearing mice. The following applies: read-out: MED. The experiment is classed as functional. A digest of the protocol:
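MED is the ip dose in mg/kg, given on days 1, 5 and 9 starting 1 day after implantation, that gives a 45% increase in life span over control in P388-bearing mice. It was derived from plotted log-dose response data.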

In experiment [13] the test system is Mus musculus. Put plainly: In vivo antitumor activity was determined against P388 (adriamycin sensitive tumors) as number of mice survived after administration of 0.3-1.8 mg/kg, ip dose of compound; Value represented as no of survivors/ treated = 4/8. The experiment is classed as functional.
For experiment [14], the system named is Mus musculus. Put plainly: Antitumor activity against P388 leukemia cells in terms of median survival time of mice at an optimal dose of 1000 ug/kg administered ip. Format: functional.
Experiment [15] relates to Mus musculus. Put plainly: In vivo antitumor activity was determined against B16 melanoma mice as number of mice survived after administration of 900 ug/Kg dose of compound; Value represented as no of survivors/ treated = 2/9.
In experiment [16] the test system is Mus musculus. Put plainly: In vivo antitumor activity was determined against P388 leukemia mice as number of mice survived after administration of 1000 ug/Kg dose of compound; Value represented as no of survivors/ treated = 2/8. The experiment is classed as functional.
Experiment [17] has as its system P388. Put plainly: Inhibition of RNA synthesis was measured as the concentration required to cause 50% reduction (in 1h) in 2-[14C]uridine incorporation into acid precipitable material using P388 cells. The experiment is classed as functional, cell-based. The following applies: Mus musculus, P388, 1 h.
Experiment [18] concerns P388. Put plainly: Inhibition of DNA synthesis was measured as the concentration required to cause 50% reduction (in 1h) in methyl [3H]thymidine incorporation into acid precipitable material using P388 cells. The experiment is classed as functional, cell-based. The following applies: Mus musculus. (In general: Uptake of a labelled nucleoside into DNA is a usual measure of proliferation.)

Molecules are shown by their SMILES.

For the compound `Cc1nc2c(C(=O)N[C@@H]3C(=O)N[C@H](C(C)C)C(=O)N4CCC[C@H]4C(=O)N(C)CC(=O)N(C)[C@@H](C(C)C)C(=O)O[C@@H]3C)c3nc4c(C(=O)N[C@@H]5C(=O)N[C@H](C(C)C)C(=O)N6CCC[C@H]6C(=O)N(C)CC(=O)N(C)[C@@H](C(C)C)C(=O)O[C@@H]5C)c(N)c(=O)c(C)c-4oc3c(C)c2o1` [listing 1 of 2 here], the Survivors with Mus musculus [1] and in the experiment with Mus musculus [5] was 3 throughout. Moreover, the figures for the MST in the experiment on Mus musculus [2] and with Mus musculus [8] were 42.5 days and 55 days, respectively. Also, in the experiment listed under Mus musculus [3], the ILS amounted to 90%. In the experiment with Mus musculus [4], this compound yielded an ILS at 0.45 mg/kg of 277%. Besides, the IC50 with CCRF-CEM is 110 nM. In the experiment listed under Rattus norvegicus [6], the NADPH oxidation was 21.3 nM min-1 (mg of protein)-1. Further, the adrenochrome formation in the experiment filed under Rattus norvegicus [7] is 6.04 nM min-1 (mg of protein)-1.

In turn, `Cc1c2oc3c(C)c4oc(-c5ccccc5)nc4c(C(=O)N[C@@H]4C(=O)N[C@H](C(C)C)C(=O)N5CCC[C@H]5C(=O)N(C)CC(=O)N(C)[C@@H](C(C)C)C(=O)O[C@@H]4C)c3nc-2c(C(=O)N[C@@H]2C(=O)N[C@H](C(C)C)C(=O)N3CCC[C@H]3C(=O)N(C)CC(=O)N(C)[C@@H](C(C)C)C(=O)O[C@@H]2C)cc1=O` registered an ILS at 0.9 mg/kg in the experiment on Mus musculus [9] of 55%. The “ILS (Sur)” value in the experiment with Mus musculus [10] is listed as 186%. Moreover, the MST in the experiment on Mus musculus [11] was 45 days; with Mus musculus [14] it was 31.5 days. The minimal effective dose in the experiment filed under Mus musculus [12] was 0.2 mg/kg. Moreover, the IC50 in the experiment with CCRF-CEM worked out at 500 nM. Besides, the Survivors was 4 in the experiment with Mus musculus [13], 2 with Mus musculus [15] and 2 in the experiment on Mus musculus [16].

For `Cc1nc2c(C(=O)N[C@@H]3C(=O)N[C@H](C(C)C)C(=O)N4CCC[C@H]4C(=O)N(C)CC(=O)N(C)[C@@H](C(C)C)C(=O)O[C@@H]3C)c3nc4c(C(=O)N[C@@H]5C(=O)N[C@H](C(C)C)C(=O)N6CCC[C@H]6C(=O)N(C)CC(=O)N(C)[C@@H](C(C)C)C(=O)O[C@@H]5C)c(N)c(=O)c(C)c-4oc3c(C)c2o1` [listing 2 of 2 here], the IC50 was 90 nM in the experiment with P388 [17] and 1010 nM with P388 [18].
